Measurements reported in ChEMBL document CHEMBL1145015, “Structure-activity relationships of 1,2,4-benzotriazine 1,4-dioxides as hypoxia-selective analogues of tirapazamine” (J Med Chem, 2003).
One block for each compound: values may come before it.

Key:
[1] = Intraexperimental difference between the hypoxic and aerobic cytotoxicity; format: functional
Procedure, shortened: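 Clonogenic SCCVII survival after 1 h drug exposure at 37 °C, either hypoxic (<200 ppm O2, 95% N2/5% CO2) or aerobic (95% air/5% CO2). Colonies of >50 cells counted after 10–14 days. HCR = aerobic C10 / hypoxic C10, with both values from the same experiment.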

[2] = Concentration required to reduce plating efficiency to 10 percent of controls, under aerobic conditions in mouse SCCVII tumor cells.; format: functional, SCC-7
Procedure, shortened: (§1)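 SCCVII cells plated in glass dishes (2×10^5 to 1×10^6 per dish) 1–2 days ahead. Drug freshly dissolved, given in complete medium for 1 h at 37 °C with shaking. Hypoxia (<200 ppm O2) by repeated evacuation/flushing with 95% N2 + 5% CO2; aerobic controls flushed with 95% air + 5% CO2. Cells washed, trypsinized, replated. Crystal violet stain after 10–14 days, >50-cell colonies scored. C10 is the concentration giving 10% of control plating efficiency.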

[3] = Concentration required to reduce plating efficiency to 10 percent of controls, under hypoxic conditions in mouse SCCVII tumor cells.; format: functional, SCC-7; procedure, shortened: as §1
[4] = Intraexperimental ratio of hypoxic TPZ C10 to hypoxic BTO C10 in mouse SCCVII tumor cells.; format: functional, SCC-7
Procedure, shortened: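 Computed within each experiment from the clonogenic SCCVII assay (1 h drug exposure, hypoxia <200 ppm O2 by gas evacuation/flushing, colony counting after 10–14 days). RHT = C10 of TPZ under hypoxia divided by C10 of the analogue under hypoxia.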

[5] = Partition coefficient (logP); format: physicochemical; conditions: octanol/water
Procedure, shortened: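 Octanol/water partition at pH 7.4, measured by low-volume shake flask. Drug in both the octanol and buffer phases quantified by HPLC.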

SMILES: CCCCS(=O)(=O)c1cccc2c1[n+]([O-])nc(N)[n+]2[O-]
HCR [1]: 21.1
C10 [2]: 175 µM
C10 [3]: 8.31 µM
RHT [4]: 1.2

SMILES: CCN(CC)c1ccc2c(c1)[n+]([O-])c(N)n[n+]2[O-]
C10 [2]: >1269 µM
C10 [3]: >50.8 µM
RHT [4]: <0.2

SMILES: CN(C)c1ccc2c(c1)[n+]([O-])nc(N)[n+]2[O-]
HCR [1]: 13.3
C10 [2]: 3159 µM
C10 [3]: 237 µM
RHT [4]: 0.043

SMILES: COc1ccc2c(c1)[n+]([O-])c(N)n[n+]2[O-]
C10 [3]: 127 µM
RHT [4]: 0.08

SMILES: CCN(CC)c1cccc2c1[n+]([O-])c(N)n[n+]2[O-]
HCR [1]: 0.87
C10 [2]: 58.7 µM
C10 [3]: 67.7 µM
RHT [4]: 0.15

SMILES: CN(C)c1ccc2c(c1)[n+]([O-])c(N)n[n+]2[O-]
HCR [1]: <1
C10 [2]: 440 µM
C10 [3]: >440 µM
RHT [4]: <0.023

SMILES: COc1ccc2c(c1)[n+]([O-])nc(N)[n+]2[O-]
HCR [1]: 100
C10 [2]: 1934 µM
C10 [3]: 19.3 µM
RHT [4]: 0.53

logP [5]: 0.24
SMILES: Cc1cccc2c1[n+]([O-])nc(N)[n+]2[O-]
HCR [1]: 102.9
C10 [2]: 2538 µM
C10 [3]: 24.7 µM
RHT [4]: 0.41

logP [5]: 0.82
SMILES: CCN(CC)c1cccc2c1[n+]([O-])nc(N)[n+]2[O-]
HCR [1]: 16.7
C10 [2]: 1904 µM
C10 [3]: 114 µM
RHT [4]: 0.089

logP [5]: 0.13
SMILES: Cc1ccc2c(c1)[n+]([O-])nc(N)[n+]2[O-]
HCR [1]: 125
C10 [2]: 2031 µM
C10 [3]: 16.2 µM
RHT [4]: 0.63

SMILES: Nc1n[n+]([O-])c2cccc(Cl)c2[n+]1[O-]
logP [5]: 0.07
HCR [1]: 1.4
C10 [2]: 10.2 µM
C10 [3]: 7.46 µM
RHT [4]: 1.4

SMILES: CCCCS(=O)(=O)c1ccc2c(c1)[n+]([O-])c(N)n[n+]2[O-]
HCR [1]: <6.3
C10 [2]: <102 µM
C10 [3]: 16.2 µM
RHT [4]: 0.63

SMILES: CS(=O)(=O)c1ccc2c(c1)[n+]([O-])c(N)n[n+]2[O-]
HCR [1]: <10.5
C10 [2]: <274 µM
C10 [3]: 26.1 µM
RHT [4]: 0.39

SMILES: Nc1n[n+]([O-])c2c(C(F)(F)F)cccc2[n+]1[O-]
logP [5]: 0.53
HCR [1]: 112.5
C10 [2]: 626 µM
C10 [3]: 5.56 µM
RHT [4]: 1.8

SMILES: Nc1n[n+]([O-])c2ccc(C(F)(F)F)cc2[n+]1[O-]
HCR [1]: 13.3
C10 [2]: 110 µM
C10 [3]: 8.23 µM
RHT [4]: 1.2

SMILES: Nc1n[n+]([O-])c2ccc(F)cc2[n+]1[O-]
HCR [1]: 11.2
C10 [2]: 114 µM
C10 [3]: 10.2 µM
RHT [4]: 1

logP [5]: -1.15
SMILES: CS(=O)(=O)c1ccc2c(c1)[n+]([O-])nc(N)[n+]2[O-]
HCR [1]: 7.9
C10 [2]: 251 µM
C10 [3]: 31.7 µM
RHT [4]: 0.32

SMILES: CN(C)c1cccc2c1[n+]([O-])nc(N)[n+]2[O-]
HCR [1]: 17.6
C10 [2]: 2769 µM
C10 [3]: 157 µM
RHT [4]: 0.065

SMILES: CCN(CC)c1ccc2c(c1)[n+]([O-])nc(N)[n+]2[O-]
C10 [2]: > 725 µM
C10 [3]: >72.5 µM
RHT [4]: <0.14

SMILES: CCCCS(=O)(=O)c1ccc2c(c1)[n+]([O-])nc(N)[n+]2[O-]
HCR [1]: >11.5
C10 [2]: >89.6 µM
C10 [3]: 7.76 µM
RHT [4]: 1.3

SMILES: Cc1cccc2c1[n+]([O-])c(N)n[n+]2[O-]
HCR [1]: <10
C10 [2]: < 381 µM
C10 [3]: 38.1 µM
RHT [4]: 0.27

SMILES: COc1cccc2c1[n+]([O-])c(N)n[n+]2[O-]
HCR [1]: 0.83
C10 [2]: 47.9 µM
C10 [3]: 58 µM
RHT [4]: 0.18

SMILES: Nc1n[n+]([O-])c2cccc(F)c2[n+]1[O-]
HCR [1]: <7.5
C10 [2]: <76.1 µM
C10 [3]: 10.2 µM
RHT [4]: 1
